Measured values taken from ChEMBL document CHEMBL1949548, “A β-tryptase inhibitor with a tropanylamide scaffold to improve in vitro stability and to lower hERG channel binding affinity” (Bioorg Med Chem Lett, 2012).

Experiments:
[1] = Inhibition of human tryptase-beta using S-2366 as substrate by chromogenic assay
[2] = Chemical stability in presence of human semicarbazide-sensitive amine oxidase assessed as compound remaining; assay type: physicochemical
Procedure, shortened: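 Human semicarbazide-sensitive amine oxidase (hSSAO) stability read as percent of compound remaining after 24 h.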

[3] = Metabolic stability in human liver microsomes after 20 mins; assay type: ADME, Microsome
Procedure, shortened: (§1)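 Liver microsomal fractions prepared by centrifugation. Compound incubated with the fractions for 20 min before the reaction was stopped. Stability expressed as percent of compound metabolized.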

[4] = Metabolic stability in rat liver microsomes after 20 mins; assay type: ADME, Microsome; procedure, shortened: as §1
Cytochrome P450 2D6 = Cytochrome P450 2D6 (Homo sapiens, UniProt P10635); experiment: Inhibition of human CYP2D6 using dexotromethorphan as substrate by LC-MS/MS analysis; assay type: ADME
Chain of Cytochrome P450 2D6 (P10635 whole entry): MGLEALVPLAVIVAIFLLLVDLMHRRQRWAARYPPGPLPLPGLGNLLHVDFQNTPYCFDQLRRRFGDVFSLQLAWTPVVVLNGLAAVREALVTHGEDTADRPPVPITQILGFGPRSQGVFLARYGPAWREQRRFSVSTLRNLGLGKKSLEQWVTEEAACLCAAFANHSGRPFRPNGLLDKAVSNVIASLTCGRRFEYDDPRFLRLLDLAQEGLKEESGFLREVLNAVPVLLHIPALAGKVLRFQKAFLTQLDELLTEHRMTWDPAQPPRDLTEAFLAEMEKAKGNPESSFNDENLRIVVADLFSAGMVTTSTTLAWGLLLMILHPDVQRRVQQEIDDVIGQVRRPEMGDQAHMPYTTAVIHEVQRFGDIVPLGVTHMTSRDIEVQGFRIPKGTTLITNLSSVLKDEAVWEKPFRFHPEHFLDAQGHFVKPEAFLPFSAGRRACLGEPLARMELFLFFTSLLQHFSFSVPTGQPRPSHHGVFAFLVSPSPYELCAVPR
Procedure, shortened: (§2)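 Direct-acting CYP inhibition was run in human liver microsomes. Activity was read by LC–MS/MS of marker-substrate turnover: midazolam for CYP3A4 and dexotromethorphan for CYP2D6. IC50 values were derived.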

Cytochrome P450 3A4 = Cytochrome P450 3A4 (Homo sapiens, UniProt P08684); experiment: Inhibition of human CYP3A4 using midazolam as substrate by LC-MS/MS analysis; assay type: ADME; procedure, shortened: as §2
Chain of Cytochrome P450 3A4 (P08684 whole entry): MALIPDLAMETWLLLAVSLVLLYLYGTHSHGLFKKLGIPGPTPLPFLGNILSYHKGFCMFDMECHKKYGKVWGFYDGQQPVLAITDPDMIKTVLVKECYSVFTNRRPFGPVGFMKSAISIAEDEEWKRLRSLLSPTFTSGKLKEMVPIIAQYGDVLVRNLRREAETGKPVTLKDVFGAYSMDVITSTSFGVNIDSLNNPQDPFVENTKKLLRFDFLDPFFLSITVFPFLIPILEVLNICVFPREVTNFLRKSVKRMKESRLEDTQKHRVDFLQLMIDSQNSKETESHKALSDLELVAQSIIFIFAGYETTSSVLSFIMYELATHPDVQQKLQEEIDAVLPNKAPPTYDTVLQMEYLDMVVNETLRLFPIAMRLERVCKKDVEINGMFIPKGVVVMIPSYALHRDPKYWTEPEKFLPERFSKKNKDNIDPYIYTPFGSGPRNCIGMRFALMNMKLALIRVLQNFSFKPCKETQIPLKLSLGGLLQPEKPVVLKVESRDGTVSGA

[5] = target: Voltage-gated inwardly rectifying potassium channel KCNH2 (Homo sapiens, UniProt Q12809); experiment: Inhibition of human ERG by whole-cell patch clamp electrophysiology assay
Chain of Voltage-gated inwardly rectifying potassium channel KCNH2 (Q12809 whole entry): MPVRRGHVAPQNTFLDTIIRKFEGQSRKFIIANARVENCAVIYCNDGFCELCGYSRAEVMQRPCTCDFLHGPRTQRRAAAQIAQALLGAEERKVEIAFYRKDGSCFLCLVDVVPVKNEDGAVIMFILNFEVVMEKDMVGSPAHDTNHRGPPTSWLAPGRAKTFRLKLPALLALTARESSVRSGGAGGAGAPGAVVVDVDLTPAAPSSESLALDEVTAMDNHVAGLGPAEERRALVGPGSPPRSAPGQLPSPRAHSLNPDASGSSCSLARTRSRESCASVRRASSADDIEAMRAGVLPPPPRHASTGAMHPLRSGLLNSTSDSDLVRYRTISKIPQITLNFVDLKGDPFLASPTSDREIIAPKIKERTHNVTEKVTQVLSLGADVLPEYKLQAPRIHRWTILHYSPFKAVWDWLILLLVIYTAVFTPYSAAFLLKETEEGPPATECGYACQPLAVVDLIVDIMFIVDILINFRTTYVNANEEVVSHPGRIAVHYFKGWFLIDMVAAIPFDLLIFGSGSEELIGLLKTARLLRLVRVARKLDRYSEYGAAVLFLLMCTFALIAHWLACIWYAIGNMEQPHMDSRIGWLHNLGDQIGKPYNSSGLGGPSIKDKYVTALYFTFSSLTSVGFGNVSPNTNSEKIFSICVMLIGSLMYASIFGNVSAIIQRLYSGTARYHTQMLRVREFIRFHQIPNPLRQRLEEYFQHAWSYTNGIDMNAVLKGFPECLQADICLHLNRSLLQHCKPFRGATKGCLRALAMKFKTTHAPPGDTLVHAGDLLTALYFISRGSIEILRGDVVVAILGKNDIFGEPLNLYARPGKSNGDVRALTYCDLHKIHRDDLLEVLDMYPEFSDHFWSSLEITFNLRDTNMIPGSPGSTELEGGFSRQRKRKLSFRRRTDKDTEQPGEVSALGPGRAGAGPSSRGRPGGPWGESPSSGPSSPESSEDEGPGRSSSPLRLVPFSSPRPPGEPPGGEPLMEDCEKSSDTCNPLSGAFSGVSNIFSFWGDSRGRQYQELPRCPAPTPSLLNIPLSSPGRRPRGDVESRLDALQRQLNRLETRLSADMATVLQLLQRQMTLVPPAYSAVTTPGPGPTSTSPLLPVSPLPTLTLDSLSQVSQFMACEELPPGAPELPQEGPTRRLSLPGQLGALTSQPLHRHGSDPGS
Procedure, shortened: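 hERG potassium channel expressed in Chinese hamster ovary cells; channel currents recorded by whole-cell patch clamp electrophysiology.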

hERG (KCNH2) [6] = target: T1, hERG (KCNH2) (Homo sapiens, UniProt Q12809); experiment: Inhibition of human ERG at 10 uM by whole-cell patch clamp electrophysiology assay
T1 sequence (Q12809 whole entry): as above
Procedure, shortened: (§3)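 hERG potassium channel expressed in Chinese hamster ovary cells. Channel currents recorded by whole-cell patch clamp electrophysiology, with percent inhibition of current reported.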

hERG (KCNH2) [7] = target: T1, hERG (KCNH2); experiment: Inhibition of human ERG at 1 uM by whole-cell patch clamp electrophysiology assay; procedure, shortened: as §3

| SMILES | Ki [1] [µM] | Stability [2] [%] | metabolized at 20 min [3] [%] | metabolized at 20 min [4] [%] | IC50 (Cytochrome P450 2D6) [µM] | IC50 (Cytochrome P450 3A4) [µM] | IC50 [5] [µM] | inhibition at 10 µM (hERG (KCNH2) [6]) [%] | inhibition at 1 µM (hERG (KCNH2) [7]) [%] |
| --- | --- | --- | --- | --- | --- | --- | --- | --- | --- |
| CCCOc1sc(C(=O)N2CCC(c3cccc(CN)c3)CC2)c(C)c1Br | 0.022 | 70 | 26 | 6 | 2.5 | 4.7 | 1 | – | – |
| CCCOc1sc(C(=O)N2[C@H]3CC[C@H]2CC(c2cc(CN)ccc2F)C3)c(C)c1Br (some centres undefined) | – | 86 | 7 | 0 | 6.9 | 5.3 | – | 36 | 14 |
